The record followed here is PubChem BioAssay.

Assay [1] can be described thus: reducers of endogenous Her2 protein level, primary screen, SKBR3 breast tumor cells, AlphaScreen, ATP viability (AID 461;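 active = Her2 level under about 52% in both replicate screens, with viability over 70% of control, limit read from the data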;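 as to Her2 level: lower value means less Her2 protein in the cells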;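 as to viability: percent of carrier control wells set as 100% viability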). As to conditions: 18-24 h, measured here: SKBR3 viability, ATP luminescence, at 10 µM.
In assay [2] the target is Receptor tyrosine-protein kinase erbB-2 (Homo sapiens) (UniProt P04626). The assay is described as above. As to conditions: 18-24 h, at 10 µM, stronger effect = lower value.
Assay [3] is described as follows: SK-BR-3 cell growth inhibitors, pilot screen, 24 h, human (AID 572;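 active = viability at or below 10% of carrier control in both of two separate runs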;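 also: compound exposure lasted between 18 and 24 h rather than exactly 24 h; 100% = carrier-treated control wells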). The note with it: SK-BR-3 viability, CellTiter-Glo luminescence, at 10 µM, stronger effect = lower value. For orientation: Cellular ATP, detected with luciferase, serves as a proxy for viable cell number.
The nature of assay [4]: HUVEC growth inhibition – cell-based, human, primary screen (AID 575;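 active = viability at or below 30% in both replicate assays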;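 also: 100% = median of untreated cell wells with 0.1% DMSO on each plate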). The note with it: HUVEC proliferation, CellTiter-Glo luminescence, 72 h; at 10 µM; stronger effect = lower value. The gist of the method:
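Test system – primary HUVEC, no more than 12 passages · Dosing – one dose, 10 µM final, 0.1% DMSO · Times – 72 h treatment at 37 °C · Measured by – ATP-based CellTiter-Glo luminescent read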

A short description of assay [5]: growth inhibitors of H69AR lung tumor, primary screen, human, duplicate replicates (AID 580;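 active = viability at or under a set limit in both replicates, limit being median viability minus 3 SD, cut at about 48% in these data, passing the limit was not always enough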;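 also: 100% = mean luminescence of untreated wells and 0% = no signal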). As to conditions: H69AR lung tumor cells viability, ATP luminescence, 72 h; at 10 µM; stronger effect = lower value.
Assay [6] is described as follows: reversal of MRP1-mediated doxorubicin resistance, pilot screen, H69AR cells, doxorubicin co-treatment (AID 601). The note with it: CellTiter-Glo, 72 h, at 10 µM; for differential viability (reversal): stronger effect = higher value.
Assay [7] in a line: 384-well plate pilot, post-Golgi transport modulator project, inhibition of yeast transport mutant growth (AID 636; in the data active = inhibition above about 31%). The note with it: absorbance 615 nm, about 18 h, stronger effect = higher value.
Assay [8] is described as follows: growth suppression of yeast trafficking mutant, preliminary HTS, modulators of trafficking downstream of Golgi apparatus project, 1536-format plate, OD 615 nm (AID 637; in the data active = inhibition above about 30%). The note with it: yeast transport mutant growth, absorbance 615 nm, 18 h; stronger effect = higher value.
[9] abbreviates: H69AR cells + 2 uM doxorubicin, measured here: viability with 2 uM doxorubicin, stronger effect = lower value.
[10] abbreviates: H69AR cells, compound alone cytotoxicity.

By viability is commonly meant a read-out of living cells in per cent, often relative to untreated cells. A word on the inhibition: it is the change of the read-out against control, counted positive when it falls.

Molecules are shown by their SMILES. Activity calls are given as the source filed them.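 The calls were made as follows, unless noted: active = viability loss from added drug above about 55%, and viability with drug at most 40%, in both replicates (limit read from the data, passing the limit was not always enough); inconclusive = both conditions met in only one replicate; inactive = neither replicate meets both conditions.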

Sequence of Receptor tyrosine-protein kinase erbB-2 (Homo sapiens) (P04626 whole entry, looked up): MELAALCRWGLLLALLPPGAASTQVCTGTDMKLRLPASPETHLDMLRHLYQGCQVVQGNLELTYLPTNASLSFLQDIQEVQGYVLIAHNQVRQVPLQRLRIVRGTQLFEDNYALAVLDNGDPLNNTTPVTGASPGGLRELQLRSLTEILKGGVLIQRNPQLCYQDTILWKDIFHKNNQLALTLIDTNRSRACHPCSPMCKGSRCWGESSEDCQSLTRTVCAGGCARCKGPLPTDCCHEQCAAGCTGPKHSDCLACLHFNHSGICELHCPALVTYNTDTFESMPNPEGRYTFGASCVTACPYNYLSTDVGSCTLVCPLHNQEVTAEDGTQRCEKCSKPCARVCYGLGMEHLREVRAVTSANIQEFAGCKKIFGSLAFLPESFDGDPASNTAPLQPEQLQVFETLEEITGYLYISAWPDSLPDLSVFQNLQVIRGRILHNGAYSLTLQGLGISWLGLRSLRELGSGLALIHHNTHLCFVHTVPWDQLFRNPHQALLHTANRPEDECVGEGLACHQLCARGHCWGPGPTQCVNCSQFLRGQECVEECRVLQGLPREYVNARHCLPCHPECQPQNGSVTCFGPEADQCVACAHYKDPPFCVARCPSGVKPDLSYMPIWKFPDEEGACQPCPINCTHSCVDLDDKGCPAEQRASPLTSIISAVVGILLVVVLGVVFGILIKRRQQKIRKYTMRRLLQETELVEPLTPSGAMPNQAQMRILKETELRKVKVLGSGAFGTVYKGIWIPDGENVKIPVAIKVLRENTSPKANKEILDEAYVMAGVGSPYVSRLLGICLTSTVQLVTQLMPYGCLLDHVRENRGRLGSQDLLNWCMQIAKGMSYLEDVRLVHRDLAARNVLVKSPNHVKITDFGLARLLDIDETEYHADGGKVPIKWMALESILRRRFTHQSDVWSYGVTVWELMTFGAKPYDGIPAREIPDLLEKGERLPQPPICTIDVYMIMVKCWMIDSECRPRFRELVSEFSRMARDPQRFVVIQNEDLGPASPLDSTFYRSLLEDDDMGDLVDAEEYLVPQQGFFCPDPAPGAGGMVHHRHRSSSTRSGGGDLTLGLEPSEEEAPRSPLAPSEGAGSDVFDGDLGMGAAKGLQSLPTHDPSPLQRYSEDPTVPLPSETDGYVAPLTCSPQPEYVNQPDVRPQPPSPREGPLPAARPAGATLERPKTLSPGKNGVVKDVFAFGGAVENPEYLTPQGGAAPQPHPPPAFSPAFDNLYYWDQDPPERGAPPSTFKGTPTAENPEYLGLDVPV

On to `COc1ccc(C)cc1-n1nnnc1SCC(=O)Nc1cc(C)on1`, for which the viability in assay [1] was 95%; in assay [3] it was 95% (inactive); in assay [4], 78.6% (inactive); in assay [5], 90.6% (inactive); in assay [6] (setting [9]), 85.9%; in assay [6] (setting [10]) it was 90.6%. Besides, in assay [2], the Her2 level is 85% (inactive). In assay [6] (H69AR cells + 2 uM doxorubicin), the differential viability (reversal) was 4.68% (inactive). Moreover, the inhibition is -2.6% (inactive) in assay [7] and -0.63% (inactive) in assay [8].
Take `C=CCSC1=C(C#N)C(c2ccccc2)CC(=O)N1` (stereo not given): the viability is 106% in assay [1]; 106% (inactive) in assay [3]; 114% (inactive) in assay [4]; 104% (inactive) in assay [5]; 97.4% in assay [6] (setting [9]); 104% in assay [6] (setting [10]). The Her2 level in assay [2] is 93.5% (inactive). The differential viability (reversal) in assay [6] (H69AR cells + 2 uM doxorubicin) is 6.72% (inactive). For the same compound, the inhibition was -1.87% (inactive) in assay [7] and -4.35% (inactive) in assay [8].
On to `CCOc1cccc(/C(O)=C2/C(=O)C(=O)N(CCN3CCOCC3)C2c2cccnc2)c1` (stereo not given), for which the viability was 98.5% in assay [1]; 98.5% (inactive) in assay [3]; 87.3% (inactive) in assay [4]; 103% (inactive) in assay [5]; 98.2% in assay [6] (setting [9]); 103% in assay [6] (setting [10]). In assay [2], the Her2 level is 99.5% (inactive). The differential viability (reversal) in assay [6] (H69AR cells + 2 uM doxorubicin) is 5.18% (inactive). The inhibition was -3.68% (inactive) in assay [7] and -3.17% (inactive) in assay [8].
For `O=C(c1ccc2c(c1)OCO2)N1CCCN(C(=O)c2ccc3c(c2)OCO3)CC1`, the viability is 89.5% in assay [1]; 89.5% (inactive) in assay [3]; 110% (inactive) in assay [4]; 97.9% (inactive) in assay [5]; 87.2% in assay [6] (setting [9]); 97.9% in assay [6] (setting [10]). The Her2 level in assay [2] is 91% (inactive). Further, the differential viability (reversal) in assay [6] (H69AR cells + 2 uM doxorubicin) is 10.7% (inactive). In addition, the inhibition was -1.95% (inactive) in assay [7] and -1.97% (inactive) in assay [8].
Consider `Cc1coc2cc3oc(=O)c4c(c3cc12)CCC4`, for which the viability in assay [1] was 111%; in assay [3], 111% (inactive); in assay [4] it was 85.1% (inactive); in assay [5], 104% (inactive); in assay [6] (setting [9]) it was 97.2%; in assay [6] (setting [10]), 104%. In assay [2], the Her2 level was 81.5% (inactive). In addition, the differential viability (reversal) in assay [6] (H69AR cells + 2 uM doxorubicin) was 6.42% (inactive). Besides, the values for the inhibition in assay [7] and in assay [8] were -2.7% (inactive) and -2.86% (inactive), respectively.
As to `Cc1c(C(=O)O)sc2nc3n(c(=O)c12)CCC(C)CC3` (stereo not given), the viability was 93% in assay [1]; 93% (inactive) in assay [3]; 82.2% (inactive) in assay [4]; 88.2% (inactive) in assay [5]; 83% in assay [6] (setting [9]); 88.2% in assay [6] (setting [10]). For the same compound, the Her2 level in assay [2] was 87% (inactive). The differential viability (reversal) in assay [6] (H69AR cells + 2 uM doxorubicin) is 5.25% (inactive). The inhibition in assay [7] was -0.53% (inactive); in assay [8] it was 8.69% (inactive).
On to `COC(=O)c1sc2ccccc2c1NC(=O)c1cccs1`, for which the viability in assay [1] was 97.5%; in assay [3] it was 97.5% (inactive); in assay [4], 82.1% (inactive); in assay [5], 82.1% (inactive); in assay [6] (setting [9]), 99.3%; in assay [6] (setting [10]), 82.1%. Moreover, the Her2 level in assay [2] was 99.5% (inactive). For the same compound, the differential viability (reversal) in assay [6] (H69AR cells + 2 uM doxorubicin) was -17.2% (inactive). Besides, the inhibition in assay [7] was -2.08% (inactive); in assay [8], -5.87% (inactive).
In the case of `CCn1c(=O)c(C(=O)NCCc2ccccc2)c(O)c2ccccc21`, the viability was 99% in assay [1]; 99% (inactive) in assay [3]; 58.8% (inactive) in assay [4]; 61.6% (inactive) in assay [5]; 87.6% in assay [6] (setting [9]); 61.6% in assay [6] (setting [10]). For the same compound, in assay [2], the Her2 level is 102% (inactive). In addition, the differential viability (reversal) in assay [6] (H69AR cells + 2 uM doxorubicin) is -26% (inactive). For the same compound, the results for the inhibition in assay [7] and in assay [8] were -1.03% (inactive) and -5.17% (inactive), respectively.
Regarding `CC1=C(C(=O)Nc2ccccc2)C(c2ccco2)C(C#N)=C(SCC(=O)Nc2cccc(C)c2C)N1` (stereo not given), the viability was 104% in assay [1]; 104% (inactive) in assay [3]; 77.1% (inactive) in assay [4]; 47.5% (active) in assay [5]; 57.6% in assay [6] (setting [9]); 47.5% in assay [6] (setting [10]). In addition, the Her2 level in assay [2] was 85.5% (inactive). Also, the differential viability (reversal) in assay [6] (H69AR cells + 2 uM doxorubicin) was -10.1% (inactive). Also, the inhibition was -4.93% (inactive) in assay [7] and -3.97% (inactive) in assay [8].
Consider `CC(=O)N1C(=O)C2(C(C#N)=C(N)Oc3cc(C)oc(=O)c32)c2ccccc21` (stereo not given), for which the viability is 95.5% in assay [1]; 95.5% (inactive) in assay [3]; 95.9% (inactive) in assay [4]; 88.1% (inactive) in assay [5]; 80.6% in assay [6] (setting [9]); 88.1% in assay [6] (setting [10]). Besides, the Her2 level in assay [2] was 112% (inactive). In addition, the differential viability (reversal) in assay [6] (H69AR cells + 2 uM doxorubicin) was 7.52% (inactive). For the same compound, the figures for the inhibition in assay [7] and in assay [8] were 1.84% (inactive) and -2.91% (inactive), respectively.
As for `CCCCC(=O)NCCc1cc2ccc(OC)cc2[nH]c1=O`, the viability is 91.5% in assay [1]; 91.5% (inactive) in assay [3]; 102% (inactive) in assay [4]; 103% (inactive) in assay [5]; 95.4% in assay [6] (setting [9]); 103% in assay [6] (setting [10]). Further, in assay [2], the Her2 level was 85.5% (inactive). Moreover, the differential viability (reversal) in assay [6] (H69AR cells + 2 uM doxorubicin) is 7.54% (inactive). The values for the inhibition in assay [7] and in assay [8] were -7.95% (inactive) and -3.33% (inactive), respectively.
Consider `CCc1ccccc1NC(=O)CSc1ncn[nH]1`, for which the viability is 101% in assay [1]; 101% (inactive) in assay [3]; 97.9% (inactive) in assay [4]; 103% (inactive) in assay [5]; 94% in assay [6] (setting [9]); 103% in assay [6] (setting [10]). Further, the Her2 level in assay [2] was 124% (inactive). Besides, the differential viability (reversal) in assay [6] (H69AR cells + 2 uM doxorubicin) was 8.47% (inactive). Moreover, the results for the inhibition in assay [7] and in assay [8] were -1.82% (inactive) and -6.33% (inactive), respectively.
`Cc1ccccc1-c1nc(Cc2ccccc2)no1`: the viability in assay [1] is 77.5%; in assay [3] it was 77.5% (inactive); in assay [4], 104% (inactive); in assay [5], 102% (inactive); in assay [6] (setting [9]) it was 82.5%; in assay [6] (setting [10]) it was 102%. Further, the Her2 level in assay [2] is 97.5% (inactive). In addition, the differential viability (reversal) in assay [6] (H69AR cells + 2 uM doxorubicin) is 19.1% (inactive). Also, the inhibition was -0.51% (inactive) in assay [7] and -3.33% (inactive) in assay [8].
As for `CN(C)C(=O)CSc1nnc([C@H](Cc2c[nH]c3ccccc23)NC(=O)OC(C)(C)C)o1`, the viability in assay [1] is 104%; in assay [3], 104% (inactive); in assay [4] it was 94.9% (inactive); in assay [5], 94.6% (inactive); in assay [6] (setting [9]), 94.6%; in assay [6] (setting [10]) it was 94.6%. Also, the Her2 level in assay [2] was 96.5% (inactive). Also, the differential viability (reversal) in assay [6] (H69AR cells + 2 uM doxorubicin) was 0.01% (inactive). The inhibition in assay [7] is -3.68% (inactive); in assay [8], 5.57% (inactive).
With `Cc1ccc2oc(-c3ccccc3C(=O)O)cc(=O)c2c1`, the viability in assay [1] was 88.5%; in assay [3], 88.5% (inactive); in assay [4], 89.3% (inactive); in assay [5], 101% (inactive); in assay [6] (setting [9]), 103%; in assay [6] (setting [10]), 101%. For the same compound, the Her2 level in assay [2] is 84.5% (inactive). In addition, the differential viability (reversal) in assay [6] (H69AR cells + 2 uM doxorubicin) was -2.34% (inactive). Moreover, the inhibition in assay [7] is -6.93% (inactive); in assay [8] it was 6.07% (inactive).
